# Published values gathered from unrelated publications.
# Protocols differ between the studies behind these lines. pEC50, pIC50, pKd, pKi: −log10 of the molar value.
# CES2: Cocaine esterase (CES2, Homo sapiens, UniProt O00748)
# SLC6A2: Sodium-dependent noradrenaline transporter (SLC6A2, Homo sapiens, UniProt P23975)
# FPR1: fMet-Leu-Phe receptor (FPR1, Homo sapiens, UniProt P21462)
# Oprk1: Kappa-type opioid receptor (Oprk1, Mus musculus, UniProt P33534)
# WD repeat-containing protein 91: WD repeat-containing protein 91 (Homo sapiens, UniProt A4D1P6)
target,test,setting,endpoint,value,SMILES
CES2,"enzyme activity, inhibitor, fluorescence",with preincubation,pIC50,< 4.00,CC(=O)[C@H]1CC[C@H]2[C@@H]3CC=C4C[C@@H](O)CC[C@]4(C)[C@H]3CC[C@]12C
SLC6A2,"ligand displacement, radioligand",,pKi,6.09,CCOC(=O)[C@@]12C[C@@H]1[C@@H](n1cnc3c(NCCCCCc4ccccc4)nc(C#Cc4ccc(Cl)s4)nc31)[C@H](O)[C@@H]2O
CES2,"enzyme activity, inhibitor, fluorescence",with preincubation,pIC50,< 4.00,O=C(c1ccc(OCCN2CCCCC2)cc1)c1c(-c2ccc(O)cc2)sc2cc(O)ccc12
FPR1,"calcium signal, agonist",,pEC50,4.48,N#Cc1ccc(C[C@H](Nc2nnc(-c3cccc(Br)c3)s2)C(=O)N2CCc3ccccc32)cc1
CES2,"enzyme activity, inhibitor, fluorescence",with preincubation,pIC50,< 4.00,COc1ccc(/C=C2\Cc3cc(OC)c(OC)cc3C2=O)cc1OC
"NACHT, LRR and PYD domains-containing protein 3 (NLRP3, Homo sapiens, UniProt Q96P20)","binding, SPR",,pKd,4.73,O=c1cc(-c2ccc(O)cc2)oc2cc(O)cc(O)c12
SLC6A2,"ligand displacement, radioligand",,pKi,5.43,CCOC(=O)[C@@]12C[C@@H]1[C@@H](n1cnc3c(NC4CC4)nc(C#Cc4ccc(Cl)s4)nc31)[C@H](O)[C@@H]2O
Oprk1,"ligand displacement, radioligand",,pKi,5.67,CC(C)[C@@H](CN1CCc2ccccc2C1)NC(=O)c1cccc(-c2cccc(C#N)c2)c1
FPR1,"calcium signal, agonist",,pEC50,4.52,N#Cc1ccc(C[C@H](Nc2nnc(-c3cccc(F)c3)o2)C(=O)N2CCc3ccccc32)cc1
CES2,"enzyme activity, inhibitor, fluorescence",with preincubation,pIC50,5.72,COc1cc2c(cc1OC)C(=O)/C(=C/c1ccc(O)cc1)C2
WD repeat-containing protein 91,"binding, SPR",,pKd,6.00,CNc1nc(N[C@@H]2CCc3c(C#N)cccc32)cc(-c2cccc(N3CCCC3)c2)n1
SLC6A2,"ligand displacement, radioligand",,pKi,5.82,CCOC(=O)[C@@]12C[C@@H]1[C@@H](n1ccc3c(NCCCCc4ccccc4)nc(C#Cc4ccccc4)nc31)[C@H](O)[C@@H]2O
FPR1,"calcium signal, agonist",,pEC50,4.57,N#Cc1ccc(C[C@H](Nc2nnc(-c3cccc(Br)c3)o2)C(=O)N2CCc3ccccc32)cc1
"Melanocortin receptor 4 (MC4R, Homo sapiens, UniProt P32245)","cAMP, agonist",,pEC50,< 6.00,CCCC[C@H](NC(C)=O)C(=O)N[C@H]1CC(=O)NCCCC[C@@H](C(=O)N[C@@H](C(=O)N2CCC[C@@H]2C(N)=O)C(C)C)NC(=O)[C@H](Cc2c[nH]c3ccccc23)NC(=O)[C@H](CCCN=C(N)N)NC(=O)[C@@H](Cc2ccc3ccccc3c2)NC(=O)[C@@H]2CCCN2C1=O
SLC6A2,"ligand displacement, radioligand",,pKi,5.60,CNC(=O)[C@@]12C[C@@H]1[C@@H](n1cnc3c(Nc4ccccc4)nc(C#Cc4ccc(Cl)s4)nc31)[C@H](O)[C@@H]2O
CES2,"enzyme activity, inhibitor, fluorescence",with preincubation,pIC50,6.14,COc1cc2c(cc1OC)C(=O)/C(=C/c1ccccc1N1CCCC1)C2
Oprk1,"ligand displacement, radioligand",,pKi,5.03,CC(C)[C@H](CN1CCc2ccccc2C1)NC(=O)c1ccc([N+](=O)[O-])s1
SLC6A2,"ligand displacement, radioligand",,pKi,5.27,CCOC(=O)[C@@]12C[C@@H]1[C@@H](n1cnc3c(NCCCCCCc4ccccc4)nc(C#Cc4ccc(Cl)s4)nc31)[C@H](O)[C@@H]2O
Oprk1,"ligand displacement, radioligand",,pKi,4.44,CC(C)[C@@H](CN1CCc2ccccc2C1)NC(=O)c1ccc(F)cc1
"Prostaglandin D2 receptor (PTGDR, Homo sapiens, UniProt Q13258)","G protein activation, agonist, BRET",,pEC50,8.19,CCCCC[C@H](O)/C=C/[C@H]1C(=O)C[C@H](O)[C@@H]1C/C=C\CCCC(=O)O
CES2,"enzyme activity, inhibitor, fluorescence",with preincubation,pIC50,< 4.00,COc1cc([C@@H]2c3cc4c(cc3[C@@H](O[C@@H]3O[C@@H]5CO[C@@H](C)O[C@H]5[C@H](O)[C@H]3O)[C@H]3COC(=O)[C@H]23)OCO4)cc(OC)c1O
Oprk1,"ligand displacement, radioligand",,pKi,4.90,CC(C)[C@H](CN1CCc2ccccc2C1)NC(=O)c1c(Cl)cncc1Cl
CES2,"enzyme activity, inhibitor, fluorescence",with preincubation,pIC50,4.66,COc1cc(Nc2c(C#N)cnc3cc(OCCCN4CCN(C)CC4)c(OC)cc23)c(Cl)cc1Cl
SLC6A2,"ligand displacement, radioligand",,pKi,5.64,CNC(=O)[C@@]12C[C@@H]1[C@@H](n1cnc3c(NCc4cccc(Cl)c4)nc(C#Cc4ccc(Cl)s4)nc31)[C@H](O)[C@@H]2O
CES2,"enzyme activity, inhibitor, fluorescence",with preincubation,pIC50,4.98,COc1cc2c(cc1OC)C(=O)/C(=C/c1ccc3ccccc3c1)C2
SLC6A2,"ligand displacement, radioligand",,pEC50,6.12,CNc1nc(C#Cc2ccc(Cl)s2)nc2c1ncn2[C@H]1[C@H](O)[C@H](O)[C@]2(C(=O)OC)C[C@H]12
"Muscarinic acetylcholine receptor M5 (CHRM5, Homo sapiens, UniProt P08912)","ligand displacement, radioligand",cell membranes,pIC50,4.71,O=C(CCNC(=O)CNC(=O)CC(c1ccccc1)(c1ccccc1)c1ccccc1)NC[C@H]1CCCN(Cc2ccc(F)cc2)C1
SLC6A2,"ligand displacement, radioligand",,pKi,6.33,CCOC(=O)[C@@]12C[C@@H]1[C@@H](n1ccc3c(NCCCCCc4ccccc4)nc(C#Cc4ccccc4)nc31)[C@H](O)[C@@H]2O
WD repeat-containing protein 91,"binding, SPR",,pKd,5.70,CN1C(=O)C(c2c(-c3ccc(Cl)cc3)[nH]c3c2c(=O)[nH]c(=O)n3C)c2ccccc21 (centres unmarked)
